What was measured:
[1] = Michaelis constant (Km), determined by Ficin hydrolysis at pH 6, 25 degrees Centigrade; type: ADME; conditions: buffer
Summary of the method: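 Ficin stock suspension diluted in 0.03 M NaCl-0.01 M EDTA buffer pH 6, activated ~2 h by saturation with 4-thiocresol, then diluted again in the same buffer. Ester hydrolysis followed spectrophotometrically at 25 °C, pH 6, in 3.3% acetonitrile-buffer. Initial rates taken at ≥8 substrate concentrations per ester. Km from least-squares fit of a Lineweaver-Burk plot.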

[2] = The compound was tested and spectral absorbance change (Δε) was evaluated
[3] = The compound was tested and optimum wavelength (λmax) was evaluated
[4] = The compound was tested for optimum wavelength (λmax)

SMILES	Log 1/Km [1]	other results
COc1ccc(OC(=O)CNC(=O)c2ccccc2)cc1	3.82	–
CC(=O)c1cccc(OC(=O)CNC(=O)c2ccccc2)c1	4.11	Δε [2]: 1860 M⁻¹ cm⁻¹; λmax [3]: 310 nm
O=C(CNC(=O)c1ccccc1)Oc1cccc(I)c1	4.64	–
Cc1ccc(OC(=O)CNC(=O)c2ccccc2)cc1	3.82	–
Cc1cc(C)cc(OC(=O)CNC(=O)c2ccccc2)c1	4.54	–
O=C(CNC(=O)c1ccccc1)Oc1cccc(Cl)c1	4.43	–
O=C(CNC(=O)c1ccccc1)Oc1cc(Cl)cc(Cl)c1	4.98	–
O=C(CNC(=O)c1ccccc1)Oc1ccccc1	3.9	–
CC(C)(C)c1cccc(OC(=O)CNC(=O)c2ccccc2)c1	5.14	–
O=C(CNC(=O)c1ccccc1)Oc1cccc([N+](=O)[O-])c1	4.36	–
CC(=O)c1ccc(OC(=O)CNC(=O)c2ccccc2)cc1	4.3	–
O=C(CNC(=O)c1ccccc1)Oc1ccc(F)cc1	3.53	–
NC(=O)c1ccc(OC(=O)CNC(=O)c2ccccc2)cc1	4.17	–
N#Cc1ccc(OC(=O)CNC(=O)c2ccccc2)cc1	4.27	–
COc1cccc(OC(=O)CNC(=O)c2ccccc2)c1	4.09	Δε [2]: 886 M⁻¹ cm⁻¹; λmax [3]: 280 nm
O=C(CNC(=O)c1ccccc1)Oc1cccc(F)c1	3.81	–
O=C(CNC(=O)c1ccccc1)Oc1cc([N+](=O)[O-])cc([N+](=O)[O-])c1	4.69	–
NC(=O)c1cccc(OC(=O)CNC(=O)c2ccccc2)c1	3.99	–
COc1cc(OC)cc(OC(=O)CNC(=O)c2ccccc2)c1	4.52	–
O=C(CNC(=O)c1ccccc1)Oc1ccc(Br)cc1	4.13	Δε [2]: 1090 M⁻¹ cm⁻¹; λmax [4]: 280 nm
Cc1cccc(OC(=O)CNC(=O)c2ccccc2)c1	4.17	–
O=C(CNC(=O)c1ccccc1)Oc1ccc([N+](=O)[O-])cc1	4.5	–
CCc1cc(C)cc(OC(=O)CNC(=O)c2ccccc2)c1	4.79	–
Nc1cccc(OC(=O)CNC(=O)c2ccccc2)c1	3.72	–
O=C(CNC(=O)c1ccccc1)Oc1cccc(C(F)(F)F)c1	4.85	–
CC(=O)Nc1cccc(OC(=O)CNC(=O)c2ccccc2)c1	3.74	–
N#Cc1cccc(OC(=O)CNC(=O)c2ccccc2)c1	4.15	–
O=C(CNC(=O)c1ccccc1)Oc1ccc(Cl)cc1	3.91	–
CC(C)c1ccc(OC(=O)CNC(=O)c2ccccc2)cc1	4.33	Δε [2]: 1300 M⁻¹ cm⁻¹; λmax [3]: 275 nm
O=C(CNC(=O)c1ccccc1)Oc1cccc(Br)c1	4.75	–
